Screening results (PubChem)
LANA DNA inh: inhibitors of KSHV LANA C-terminal domain DNA binding | inhibition, % at 9 µM | 340,000 compounds, 0.078% hits | MBP-C-LANA/FAM-LBS DNA binding, fluorescence polarization;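 active means highest replicate inhibition at or above 60% at 9 µM, even if other replicates fall short; inactive means all replicates below 60% inhibition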;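 further: 0% = neutral control wells and 100% = 4 µM acridine orange control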
miR122 inh: inhibitors of miR-122 in Huh7 cells. AID 602342. activation (reporter increase), % at 12.5 µM. Huh7 miR-122 Renilla luciferase sensor, 48 h; neutral wells = 0, positive control = 100. 340,000 compounds, 0.3% hits;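 active means mean replicate activation score at least 90 and every replicate individually at or above 90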;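 further: higher luciferase means less miR-122 activity so hits act as miR-122 inhibitors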
Keap1-Nrf2 PPI: inhibitors of human Keap1-Nrf2 protein-protein interaction | Q14145 | Keap1 Kelch-Nrf2 peptide fluorescence polarization, 1536-well | inhibition, % at 9.4 µM | 340,000 compounds, 0.15% hits; in the data active means inhibition above about 12%;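 further: human Keap1 Kelch domain with fluorescein labeled Nrf2 9mer peptide probe; 0% = neutral control wells and 100% = peptide positive control; higher means more block of Keap1 binding to Nrf2 peptide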
Target sequence (Q14145 whole entry, looked up, the tested form may be a part): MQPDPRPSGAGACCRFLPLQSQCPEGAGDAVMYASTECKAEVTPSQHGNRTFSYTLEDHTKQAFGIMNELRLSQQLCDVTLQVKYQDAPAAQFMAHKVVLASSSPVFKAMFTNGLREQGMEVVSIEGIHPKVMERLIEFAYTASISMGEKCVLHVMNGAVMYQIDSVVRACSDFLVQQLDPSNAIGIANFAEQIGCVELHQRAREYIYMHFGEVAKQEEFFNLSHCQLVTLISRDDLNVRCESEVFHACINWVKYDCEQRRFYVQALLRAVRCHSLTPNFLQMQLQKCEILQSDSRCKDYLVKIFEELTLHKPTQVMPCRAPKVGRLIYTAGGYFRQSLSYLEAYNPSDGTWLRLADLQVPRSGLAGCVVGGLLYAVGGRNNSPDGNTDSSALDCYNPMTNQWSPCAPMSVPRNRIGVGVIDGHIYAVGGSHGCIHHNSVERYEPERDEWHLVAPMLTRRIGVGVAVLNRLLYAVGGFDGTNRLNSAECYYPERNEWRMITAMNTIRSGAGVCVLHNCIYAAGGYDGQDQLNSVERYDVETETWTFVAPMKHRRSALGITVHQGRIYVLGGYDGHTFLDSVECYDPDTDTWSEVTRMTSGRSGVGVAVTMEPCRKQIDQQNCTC
CAL PDZ FP-1: blocks peptide binding to human CAL PDZ domain; Q9HD26; purified CAL PDZ, TMR-peptide fluorescence polarization, 1 h; inhibition, % at 20 µM; 330,000 compounds, 0.02% hits; AID 504414;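 active means highest replicate inhibition of at least 40%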;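 further: plate controls were DMSO neutral control wells for no effect and unlabeled competitor peptide control wells for full effect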
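Material: tagged CAL PDZ domain; buffer or medium: 25 mM sodium phosphate pH 7.4, 150 mM NaCl, TCEP, IgG, Thesit; compound dosing: single point, 20 µM; schedule: 1 h incubation at room temperature before polarization reading; measured by: FP readout, S and P plane fluorescence; read-out basis: percent inhibition from loss of millipolarization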
CAL PDZ FP-2: CAL PDZ (human) peptide binding inhibition; Q9HD26; purified CAL PDZ, TMR-peptide fluorescence polarization, 1 h; inhibition, % at 24.9 µM; 300,000 compounds, 0.92% hits; AID 602252;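 active means mean inhibition of at least 30% with at least half of replicates also reaching 30%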;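 further: 0% = DMSO neutral control and 100% = excess unlabeled competitor peptide PRC23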
* marks the source's active call; other numbers are inactive results; x = not tested or not shown; + = active, no number; [ ] = remark or other dose. Rows were chosen to be rich in hits. Some 1.1% of all compounds tested hit in one or more screens of this group.

SMILES	LANA DNA inh	miR122 inh	Keap1-Nrf2 PPI	CAL PDZ FP-1	CAL PDZ FP-2
Cc1cc(C)c(S(=O)(=O)n2ccc3ccccc32)c(C)c1	3	x	-1	0	-1
COCC(=O)Nc1ccc2c(c1)C(=O)N(C)[C@H]1CC[C@H](CC(=O)NCCc3ccccc3)O[C@@H]1CO2	x	-4[16.7 µM]	x	x	x
COc1ccc(CCNC(=O)c2cccc3ccccc23)cc1OC	1	-7	-2	-1	-2
C[C@H]1CCCCO[C@H](CN(C)C(=O)NC2CCCCC2)[C@@H](C)CN([C@@H](C)CO)C(=O)c2cc(NC(=O)CCCN(C)C)ccc2O1	x	0[16.7 µM]	x	x	x
CN1C=CC=C/C1=C1/N=C(c2ccccc2)OC1=O	0	10	-1	0	-4
CCc1ccc[n+](-c2[nH]c(=O)sc2/C=N/N=C(\[O-])c2ccncc2)c1	0	x	0	-4	1
O=C(Cc1cccc2ccccc12)Nc1ccc(OC(F)F)c(Cl)c1	0	94*	-4	-1	0
Cn1nc(C(=O)NC2CCCCC2)c2c1-c1ccccc1SC2	0	0	-1	0	-1
CCN1C(=O)[C@H]2[C@@H](c3ccc(-c4ccc(Cl)c(Cl)c4)cc3)N3CCCC[C@@]3(C(=O)OC)[C@H]2C1=O	-1	-6	-3	-1	35*
C[C@H](CO)N1C[C@H](C)[C@@H](CN(C)S(=O)(=O)c2ccccc2)Oc2ccc(NC(=O)Cc3ccccc3)cc2CC1=O	x	-4[16.7 µM]	x	x	x
Cc1ccc(Cn2c(NS(=O)(=O)c3ccccc3)nc3ccccc32)cc1	-2	106*	-2	-1	2
C[C@H](CO)N1C[C@H](C)[C@@H](CN(C)C(=O)CCCN(C)C)OCCCC[C@H](C)Oc2ccc(NS(C)(=O)=O)cc2C1=O	x	6[16.7 µM]	x	x	x
CCNC(=O)[C@H]1[C@H](CO)[C@H]2Cn3c(ccc(-c4ccccc4F)c3=O)[C@@H]1N2C(=O)CC	x	1[16.7 µM]	x	x	x
CC(=O)c1c(C)[nH]c(C(=O)COC(=O)c2c(-c3ccccc3)noc2C)c1C	1	22	4	0	64*
CCOC(=O)c1[nH]c(C)c(C(=O)Nc2cc(Cl)ccc2C)c1C	1	39	-2	0	x
C[C@@H]1CCCCO[C@@H](CN(C)S(=O)(=O)c2ccccc2)[C@@H](C)CN([C@@H](C)CO)C(=O)c2cc(NS(=O)(=O)c3ccc(Cl)cc3)ccc2O1	x	-4[16.7 µM]	x	x	x
Cc1ccc(NC(=O)COC(=O)Cn2ccc(=O)[nH]c2=O)cc1C	0	x	-4	0	40*
C[C@H]1CN([C@@H](C)CO)C(=O)c2cc(NC(=O)CCCN(C)C)ccc2O[C@H]1CN(C)S(=O)(=O)c1cccs1	x	-4[16.7 µM]	x	x	x
Oc1c(Br)cc(/C=N/n2c(-c3ccccc3)n[nH]c2=S)c(O)c1Br	24	-1	24*	-1	-2
O=C(COC(=O)c1ccc2c(c1)OCO2)NCc1ccc(Cl)cc1	1	7	-1	x	61*
CN(Cc1ccccc1)S(=O)(=O)c1ccc(NC(=S)NC(=O)C2CCCCC2)cc1	1	125*	-1	0	1
C/C=C/c1ccc2c(c1)O[C@@H](CN(C)Cc1ccncc1)[C@H](C)CN([C@H](C)CO)S2(=O)=O	x	7[16.7 µM]	x	x	x
O=C(COc1ccccc1F)c1ccc(O)cc1O	-2	218*	3	-1	-4
CCCC(=O)Nc1ccc(NC(=O)c2ccccc2Cl)nc1	1	9	0	x	41*
COc1ccc(NC(=S)NC(=O)C2CCCCC2)cc1	1	x	1	0	0
SMILES	LANA DNA inh	miR122 inh	Keap1-Nrf2 PPI	CAL PDZ FP-1	CAL PDZ FP-2
C[C@H]1CN([C@@H](C)CO)S(=O)(=O)c2ccc(-c3cccnc3)cc2O[C@H]1CN(C)CC1CCOCC1	x	1[16.7 µM]	x	x	x
O=C(NNS(=O)(=O)c1ccc(F)cc1)c1ccc(S(=O)(=O)N2CCCCC2)cc1	0	2	-4	-1	0
C=CCNc1oc(-c2cccs2)nc1S(=O)(=O)c1ccccc1	1	4	-7	4	39*
O=S(=O)(Nc1ccc(Cl)cc1)c1cccc2cccnc12	1	99*	-6	-1	-3
COc1ccc(NC(=O)c2cc3c(-c4ccc(OC)c(OC)c4)nn(C)c3s2)cc1OC	0	-2	1	10	56*
Cc1ccc(CN2CCSc3ccc(C(=O)NCc4cccnc4)cc32)cc1	3	155*	2	-1	-5
CC(C)S(=O)(=O)c1nsc2nc(=O)c(/C=C3\C=Nc4ccccc43)c(N)n12	0	2	-3	-4	-26
CC(=O)N(C)C[C@H]1Oc2ncc(-c3ccccc3C)cc2C(=O)N([C@H](C)CO)C[C@H]1C	x	1[16.7 µM]	x	x	x
CC(=O)NC(=S)Nc1ccc(N2CCOCC2)c(S(=O)(=O)Nc2cc(Cl)ccc2Cl)c1	0	x	-5	-1	64*
C[C@H](CO)N1C[C@H](C)[C@@H](CN(C)Cc2ccc(Oc3ccccc3)cc2)Oc2c(NC(=O)C3CCOCC3)cccc2C1=O	x	100*[16.7 µM]	x	x	x
COc1ccc(-c2cc(C(=O)O)sc2C)cc1	-1	x	0	-2	44*
c1ccc(CN2CCCC3(CCCN(Cc4nc(CC5CC5)no4)C3)C2)cc1 (configuration not stated)	-1	-2	2	0	25
CNC(=O)C[C@@H]1CC[C@H]2[C@@H](COC[C@@H](O)CN2Cc2ccc(Cl)c(Cl)c2)O1	x	-7[16.7 µM]	x	x	x
C/C=C/c1cnc2c(c1)C(=O)N([C@@H](C)CO)C[C@@H](C)[C@@H](CN(C)C(=O)Nc1ccc(F)cc1)O2	x	1[16.7 µM]	x	x	x
CC(=O)c1cccc(NS(=O)(=O)c2ccc3c(c2)oc(=O)n3C)c1	-1	208*	-3	0	-2
Cc1ccccc1NC(=O)C(=O)NNC(=O)COc1ccc2ccccc2c1	1	0	1	-1	39*
CC(=O)Nc1ccc2nc(CN3CCC(CO)(CCc4ccccc4)CC3)ccc2c1	-1	162*	0	-1	-3
CCOC(=O)C1(CCOc2ccccc2)CCN(Cc2cnc(SC)nc2)CC1	1	-3	-4	-1	46*
COc1cc(SC)ccc1C(=O)OC(C)C(=O)Nc1ccc(NC(C)=O)cc1 (configuration not stated)	0	-2	-1	-1	56*
CC1CCC2(CC1)NC(=O)N(CC(=O)NC1CCCCC1C)C2=O (configuration not stated)	2	-9	0	1	33*
Cc1noc(C)c1S(=O)(=O)Nc1cccc2c1O[C@H](CN(C)S(=O)(=O)c1ccccc1)[C@H](C)CN([C@H](C)CO)C2=O	x	-12[16.7 µM]	x	x	x
COc1ccc(S(=O)(=O)Nc2ccc3c(c2)CC(=O)N([C@H](C)CO)C[C@H](C)[C@H](CN(C)S(=O)(=O)c2ccccc2)O3)cc1	x	9[16.7 µM]	x	x	x
CC(C)(C)NS(=O)(=O)c1ccc(OCC(=O)Nc2ccc3c(c2)OCCO3)cc1	0	112*	3	-1	-5
C[C@H]1CN([C@@H](C)CO)C(=O)c2cc(NC(=O)NC3CCCCC3)ccc2O[C@@H]1CN(C)C(=O)Nc1ccccc1	x	93*[16.7 µM]	x	x	x
COc1ccc(S(=O)(=O)N2CCC(C(=O)N[C@H](C(=O)N3CCCCCC3)C(C)C)CC2)cc1	-2	-1	-4	0	-4
CC(C)C(NC(=O)c1ccccc1Br)c1ccccc1 (configuration not stated)	-1	x	1	-2	-4
C[C@@H]1CN([C@@H](C)CO)C(=O)c2cc(NC(=O)CCC(F)(F)F)ccc2O[C@H]1CN(C)Cc1ccc(-c2ccccc2)cc1	x	-15[16.7 µM]	x	x	x
